According to PMC8441110 (Computational and Structural Biotechnology Journal, 2021):
Where no end group is shown, it is not given here.

system: Klebsiella pneumoniae (K. pneumoniae) (ATCC 43816); test: MIC/MBC determination; assay type: cell-based; conditions: 10 µl from MIC wells on MHA, 37 °C, 20 h, no colony growth
Procedure, shortened: (§1)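 Bacteria grown overnight at 37 °C in MHB and diluted to 5 × 10^5 CFU/ml. Peptide stocks in PBS, two-fold from 51200 µM to 100 µM, added 1 µl per 99 µl suspension. Norfloxacin (20 mg/l) was the positive control. After 20 h at 37 °C, OD 550 nm read; MIC = no apparent growth. For MBC, 10 µl from MIC and higher wells spotted on MHA, 37 °C 20 h; lowest without colonies.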

Substance | MBC [µM]
GVIFNALKGVAKTVAAQLLKK-NH2 [GV21] | 16
GVIFNALKGVAKTVAAQLLKKAR-NH2 [GV23] | 64
TVAAQLLKKAR-NH2 [GV11] | > 512

same assay, conditions: MHB, 5 × 10^5 CFU/ml, 37 °C, 20 h, read at 550 nm

Substance | MIC [µM]
GVIFNALKGVAKTVAAQLLKK-NH2 [GV21] | 16
GVIFNALKGVAKTVAAQLLKKAR-NH2 [GV23] | 32
TVAAQLLKKAR-NH2 [GV11] | > 512

system: MRSA (ATCC BAA 1707); test: MIC/MBC determination; assay type: cell-based, Methicillin-resistant Staphylococcus aureus; conditions: 10 µl from MIC wells on MHA, 37 °C, 20 h, no colony growth
Procedure, shortened: as §1

Substance | MBC [µM]
GVIFNALKGVAKTVAAQLLKK-NH2 [GV21] | 8
GVIFNALKGVAKTVAAQLLKKAR-NH2 [GV23] | 8
TVAAQLLKKAR-NH2 [GV11] | > 512

same assay, conditions: MHB, 5 × 10^5 CFU/ml, 37 °C, 20 h, read at 550 nm

Substance | MIC [µM]
GVIFNALKGVAKTVAAQLLKK-NH2 [GV21] | 4
GVIFNALKGVAKTVAAQLLKKAR-NH2 [GV23] | 8
TVAAQLLKKAR-NH2 [GV11] | > 512

system: Pseudomonas aeruginosa (P. aeruginosa) (ATCC 9027); test: MIC/MBC determination; assay type: cell-based; conditions: 10 µl from MIC wells on MHA, 37 °C, 20 h, no colony growth
Procedure, shortened: as §1

Substance | MBC [µM]
GVIFNALKGVAKTVAAQLLKK-NH2 [GV21] | 16
GVIFNALKGVAKTVAAQLLKKAR-NH2 [GV23] | 16
TVAAQLLKKAR-NH2 [GV11] | > 512

same assay, conditions: MHB, 5 × 10^5 CFU/ml, 37 °C, 20 h, read at 550 nm

Substance | MIC [µM]
GVIFNALKGVAKTVAAQLLKK-NH2 [GV21] | 16
GVIFNALKGVAKTVAAQLLKKAR-NH2 [GV23] | 16
TVAAQLLKKAR-NH2 [GV11] | > 512

system: MRSA (BO42 V2E1 A); test: MIC/MBC determination; assay type: cell-based, Methicillin-resistant Staphylococcus aureus; conditions: 10 µl from MIC wells on MHA, 37 °C, 20 h, no colony growth
Procedure, shortened: as §1

Substance | MBC [µM]
GVIFNALKGVAKTVAAQLLKK-NH2 [GV21] | 16
GVIFNALKGVAKTVAAQLLKKAR-NH2 [GV23] | 8
TVAAQLLKKAR-NH2 [GV11] | > 512

same assay, conditions: MHB, 5 × 10^5 CFU/ml, 37 °C, 20 h, read at 550 nm

Substance | MIC [µM]
GVIFNALKGVAKTVAAQLLKK-NH2 [GV21] | 8
GVIFNALKGVAKTVAAQLLKKAR-NH2 [GV23] | 8
TVAAQLLKKAR-NH2 [GV11] | > 512

system: S. aureus (NCTC 10788); test: Condition sensitivity assay; assay type: cell-based, Staphylococcus aureus; conditions: MHB with 6 μM NH4Cl

Substance | MIC [µM]
GVIFNALKGVAKTVAAQLLKK-NH2 [GV21] | 2
GVIFNALKGVAKTVAAQLLKKAR-NH2 [GV23] | 2

same assay, conditions: MHB with 1 mM MgCl2

Substance | MIC [µM]
GVIFNALKGVAKTVAAQLLKK-NH2 [GV21] | 2
GVIFNALKGVAKTVAAQLLKKAR-NH2 [GV23] | 2

same assay, conditions: MHB with 2.5 mM CaCl2

Substance | MIC [µM]
GVIFNALKGVAKTVAAQLLKK-NH2 [GV21] | 2
GVIFNALKGVAKTVAAQLLKKAR-NH2 [GV23] | 2

same assay, conditions: MHB with 4 mM FeCl3

Substance | MIC [µM]
GVIFNALKGVAKTVAAQLLKK-NH2 [GV21] | 2
GVIFNALKGVAKTVAAQLLKKAR-NH2 [GV23] | 2

same assay, conditions: MHB with 4.5 mM KCl

Substance | MIC [µM]
GVIFNALKGVAKTVAAQLLKK-NH2 [GV21] | 2
GVIFNALKGVAKTVAAQLLKKAR-NH2 [GV23] | 2

same assay, conditions: MHB with 8 mM ZnCl2

Substance | MIC [µM]
GVIFNALKGVAKTVAAQLLKK-NH2 [GV21] | 2
GVIFNALKGVAKTVAAQLLKKAR-NH2 [GV23] | 2

same assay, conditions: MHB with 150 mM NaCl

Substance | MIC [µM]
GVIFNALKGVAKTVAAQLLKK-NH2 [GV21] | 2
GVIFNALKGVAKTVAAQLLKKAR-NH2 [GV23] | 2

same assay, conditions: MHB with 10% horse serum

Substance | MIC [µM]
GVIFNALKGVAKTVAAQLLKK-NH2 [GV21] | 2
GVIFNALKGVAKTVAAQLLKKAR-NH2 [GV23] | 2

same assay, conditions: PBS (no added salt)

Substance | MIC [µM]
GVIFNALKGVAKTVAAQLLKK-NH2 [GV21] | 2
GVIFNALKGVAKTVAAQLLKKAR-NH2 [GV23] | 2

system: human keratinocyte cell line HaCaT; test: Lactate dehydrogenase; assay type: cell-based; conditions: HaCaT cells, 100 μM peptide, 24 h, compared to the positive control
Procedure, shortened: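 Peptide added at 100 µM to 1 µM for 24 h. Lysis buffer gave maximum LDH; after 45 min, supernatant reacted 30 min dark at room temperature, then stopped. Absorbance read at 490 and 680 nm. Release expressed as percent of 1% Triton X-100, PBS negative; nine replicates from three experiments, mean ± SEM.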

Substance | LDH release rate (maximum) [%]
GVIFNALKGVAKTVAAQLLKK-NH2 [GV21] | 22.36

system: MRSA (BO38 V1S1 A); test: MIC/MBC determination; assay type: cell-based, Methicillin-resistant Staphylococcus aureus; conditions: 10 µl from MIC wells on MHA, 37 °C, 20 h, no colony growth
Procedure, shortened: as §1

Substance | MBC [µM]
GVIFNALKGVAKTVAAQLLKK-NH2 [GV21] | 8
GVIFNALKGVAKTVAAQLLKKAR-NH2 [GV23] | 8
TVAAQLLKKAR-NH2 [GV11] | > 512

same assay, conditions: MHB, 5 × 10^5 CFU/ml, 37 °C, 20 h, read at 550 nm

Substance | MIC [µM]
GVIFNALKGVAKTVAAQLLKK-NH2 [GV21] | 8
GVIFNALKGVAKTVAAQLLKKAR-NH2 [GV23] | 2
TVAAQLLKKAR-NH2 [GV11] | > 512

system: MRSA (NCTC 12493); test: MIC/MBC determination; assay type: cell-based, Methicillin-resistant Staphylococcus aureus; conditions: 10 µl from MIC wells on MHA, 37 °C, 20 h, no colony growth
Procedure, shortened: as §1

Substance | MBC [µM]
GVIFNALKGVAKTVAAQLLKK-NH2 [GV21] | 4
GVIFNALKGVAKTVAAQLLKKAR-NH2 [GV23] | 2
TVAAQLLKKAR-NH2 [GV11] | > 512

same assay, conditions: MHB, 5 × 10^5 CFU/ml, 37 °C, 20 h, read at 550 nm

Substance | MIC [µM]
GVIFNALKGVAKTVAAQLLKK-NH2 [GV21] | 4
GVIFNALKGVAKTVAAQLLKKAR-NH2 [GV23] | 2
TVAAQLLKKAR-NH2 [GV11] | > 512

system: MRSA (NCTC 12493); test: Condition sensitivity assay; assay type: cell-based, Methicillin-resistant Staphylococcus aureus; conditions: MHB with 6 μM NH4Cl

Substance | MIC [µM]
GVIFNALKGVAKTVAAQLLKK-NH2 [GV21] | 4
GVIFNALKGVAKTVAAQLLKKAR-NH2 [GV23] | 4

same assay, conditions: MHB with 1 mM MgCl2

Substance | MIC [µM]
GVIFNALKGVAKTVAAQLLKK-NH2 [GV21] | 4
GVIFNALKGVAKTVAAQLLKKAR-NH2 [GV23] | 4

same assay, conditions: MHB with 2.5 mM CaCl2

Substance | MIC [µM]
GVIFNALKGVAKTVAAQLLKK-NH2 [GV21] | 4
GVIFNALKGVAKTVAAQLLKKAR-NH2 [GV23] | 2

same assay, conditions: MHB with 4 mM FeCl3

Substance | MIC [µM]
GVIFNALKGVAKTVAAQLLKK-NH2 [GV21] | 4
GVIFNALKGVAKTVAAQLLKKAR-NH2 [GV23] | 2

same assay, conditions: MHB with 4.5 mM KCl

Substance | MIC [µM]
GVIFNALKGVAKTVAAQLLKK-NH2 [GV21] | 4
GVIFNALKGVAKTVAAQLLKKAR-NH2 [GV23] | 2

same assay, conditions: MHB with 8 mM ZnCl2

Substance | MIC [µM]
GVIFNALKGVAKTVAAQLLKK-NH2 [GV21] | 4
GVIFNALKGVAKTVAAQLLKKAR-NH2 [GV23] | 2

same assay, conditions: MHB with 150 mM NaCl

Substance | MIC [µM]
GVIFNALKGVAKTVAAQLLKK-NH2 [GV21] | 4
GVIFNALKGVAKTVAAQLLKKAR-NH2 [GV23] | 2

same assay, conditions: MHB with 10% horse serum

Substance | MIC [µM]
GVIFNALKGVAKTVAAQLLKK-NH2 [GV21] | 4
GVIFNALKGVAKTVAAQLLKKAR-NH2 [GV23] | 2

same assay, conditions: PBS (no added salt)

Substance | MIC [µM]
GVIFNALKGVAKTVAAQLLKK-NH2 [GV21] | 4
GVIFNALKGVAKTVAAQLLKKAR-NH2 [GV23] | 2

system: Escherichia coli (E. coli) (ATCC 8739); test: MIC/MBC determination; assay type: cell-based; conditions: 10 µl from MIC wells on MHA, 37 °C, 20 h, no colony growth
Procedure, shortened: as §1

Substance | MBC [µM]
GVIFNALKGVAKTVAAQLLKK-NH2 [GV21] | 8
GVIFNALKGVAKTVAAQLLKKAR-NH2 [GV23] | 8
TVAAQLLKKAR-NH2 [GV11] | > 512

same assay, conditions: MHB, 5 × 10^5 CFU/ml, 37 °C, 20 h, read at 550 nm

Substance | MIC [µM]
GVIFNALKGVAKTVAAQLLKK-NH2 [GV21] | 4
GVIFNALKGVAKTVAAQLLKKAR-NH2 [GV23] | 4
TVAAQLLKKAR-NH2 [GV11] | > 512

system: Staphylococcus aureus (S. aureus) (NCTC 10788); test: MIC/MBC determination; assay type: cell-based; conditions: 10 µl from MIC wells on MHA, 37 °C, 20 h, no colony growth
Procedure, shortened: as §1

Substance | MBC [µM]
GVIFNALKGVAKTVAAQLLKK-NH2 [GV21] | 4
GVIFNALKGVAKTVAAQLLKKAR-NH2 [GV23] | 16
TVAAQLLKKAR-NH2 [GV11] | > 512

same assay, conditions: MHB, 5 × 10^5 CFU/ml, 37 °C, 20 h, read at 550 nm

Substance | MIC [µM]
GVIFNALKGVAKTVAAQLLKK-NH2 [GV21] | 2
GVIFNALKGVAKTVAAQLLKKAR-NH2 [GV23] | 2
TVAAQLLKKAR-NH2 [GV11] | > 512

system: Enterococcus faecium (E. faecium) (NTCC-12697); test: MIC/MBC determination; assay type: cell-based; conditions: 10 µl from MIC wells on MHA, 37 °C, 20 h, no colony growth
Procedure, shortened: as §1

Substance | MBC [µM]
GVIFNALKGVAKTVAAQLLKK-NH2 [GV21] | 8
GVIFNALKGVAKTVAAQLLKKAR-NH2 [GV23] | 16
TVAAQLLKKAR-NH2 [GV11] | > 512

same assay, conditions: MHB, 5 × 10^5 CFU/ml, 37 °C, 20 h, read at 550 nm

Substance | MIC [µM]
GVIFNALKGVAKTVAAQLLKK-NH2 [GV21] | 4
GVIFNALKGVAKTVAAQLLKKAR-NH2 [GV23] | 16
TVAAQLLKKAR-NH2 [GV11] | > 512
